Screens: PubChem BioAssay, several laboratories
Rows were chosen to be rich in hits. Some 4.8% of all compounds tested hit in one or more screens of this group.
FLuc inhib CS – firefly luciferase enzyme inhibitors, primary screen, artefact control for luciferase-based inhibitor screens, biochemical, luminescence, ATPLite | Luciferin 4-monooxygenase (Photinus pyralis), P08659 | 10 min | inhibition, % at 10 µM | hit rate 1.5% among 200,000;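 active means inhibition above about 50% when tested at 10 µM, limit read from the data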
Target sequence (P08659 whole entry, looked up): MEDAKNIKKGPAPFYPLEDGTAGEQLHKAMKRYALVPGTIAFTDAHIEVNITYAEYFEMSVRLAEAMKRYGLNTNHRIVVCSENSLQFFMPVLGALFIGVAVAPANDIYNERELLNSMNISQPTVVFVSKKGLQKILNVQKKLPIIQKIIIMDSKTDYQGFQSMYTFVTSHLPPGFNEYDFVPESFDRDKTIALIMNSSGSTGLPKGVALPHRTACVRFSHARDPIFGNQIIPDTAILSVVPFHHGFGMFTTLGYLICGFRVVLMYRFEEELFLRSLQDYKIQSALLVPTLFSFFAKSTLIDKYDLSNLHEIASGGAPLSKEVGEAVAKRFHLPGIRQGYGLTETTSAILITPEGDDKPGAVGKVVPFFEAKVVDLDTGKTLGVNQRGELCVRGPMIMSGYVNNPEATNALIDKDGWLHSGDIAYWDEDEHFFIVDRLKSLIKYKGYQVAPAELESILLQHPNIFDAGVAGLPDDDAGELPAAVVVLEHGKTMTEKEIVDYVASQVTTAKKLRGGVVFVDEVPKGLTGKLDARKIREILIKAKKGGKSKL
APP 5'UTR act – activators of APP 5'UTR luciferase reporter, primary screen, SH-SY5Y cells; SH-SY5Y APP 5'UTR luciferase reporter, luminescence; zero percent = DMSO vehicle wells; activation, % at 2 µM; AID 1276, 2008; hit rate 1% among 190,000;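 active means activation above a set limit, based on mean plus 3 SD of controls, cut at about 140% in these data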
FLuc act counter – FLuc activators, initial screening, artefact control for FLuc-dependent activation tests, biochemical, ATPlite luminescence | Luciferin 4-monooxygenase (Photinus pyralis), P08659 | ATPlite luciferase biochemical, 10 min; 0 = ATP-free wells, 1 = DMSO control | activation factor at 10 µM | 200,000 tested, under 10 active | AID 1027, 2008;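 active means luciferase activation factor, scaled between plate controls, of at least 2 with compound at 10 µM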
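System: cell-free luciferase reagent; medium: PBS as buffer for the ATP substrate; doses: test compounds dosed from 2 mM stocks in 100% DMSO; incubation: 10 min, room temperature; measured by: luminescence from luciferase reaction; read-out: luciferase activation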
STAT1 act – STAT1 signaling activators, primary screen, cell-based, HTS, luciferase reporter. AID 932, 2007. hit rate 2.6% among 200,000. activation (% of control), % at 5.5 µM. NIH 3T3 STAT1-luciferase reporter, IFN-gamma, luminescence; 100% = IFN-gamma alone, no compound;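 active means activation above the screen-wide mean activation plus 3 SD, cut at about 130% in these data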;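 further: raw ratio to IFN-gamma control signal so 100% means no change and 0% no light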
APP 5UTR inh – inhibitors of APP translation via 5'UTR reporter, primary screen, APP 5'UTR luciferase, SH-SY5Y cells; SH-SY5Y APP 5'UTR-luciferase reporter, luminescence; inhibition, % at 2 µM; hit rate 0.82% among 190,000;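 active means inhibition above a set limit, derived from the sample mean plus 3 SD, cut at about 45% in these data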
NF-kB neuron act – activators of NF-kB expression in neurons, primary screen, cell-based, HTS; human neuronal cells, NF-kB reporter expression; active compounds read high; AID 1239, 2008; hit rate 1.6% among 190,000; fold change at 12.5 µM; in the data active means fold change above about 3.3
* = called active by the depositor; · = not tested or not shown.

SMILES	FLuc inhib CS	APP 5'UTR act	FLuc act counter	STAT1 act	APP 5UTR inh	NF-kB neuron act
O=C(/C=C/c1ccc(Br)cc1)c1ccco1	18	-4	0.8	104	4	1.6
CCCCC(=O)Nc1cccc(-c2cn3ccccc3n2)c1	32	27	0.7	121	-27	1.5
Oc1sc(C=Nc2ccc(F)cc2)c2ccccc12	3	118	1	138*	-118	2
CC1=C/C(=N\NC(=O)c2cccs2)CC(C)(C)C1	-5	29	1	113	-29	1.2
O=C(O)C1CSC(c2ccccc2)N1C(=O)c1ccco1 (stereo not given)	-6	-50	1.1	93	50*	0.89
CN(C)c1nc(N)nc(-c2nc3ccccc3s2)n1	32	25	0.7	135*	-25	2.9
CNC(=S)N/N=C(\C)c1ccc(N2CCOCC2)cc1	14	31	0.9	98	-31	6.3*
COc1cccc(-c2cc(C(F)(F)F)n3nc(C(=O)N4CCCCC4c4cccnc4)cc3n2)c1 (stereo not given)	0	1	1	88	-1	0.64
CCOC(=O)c1sc(=NC(=O)c2ccc(C)cc2)n(C)c1C	21	75	0.8	139*	-75	3.7*
Cc1cc(NC(=O)c2ccc(Cl)cc2)c(C)cc1O	53*	21	0.5	115	-21	1.3
Cc1ccc2nc(SCC(=O)Nc3ccc(C(N)=O)cc3)[nH]c2c1	2	5	1	97	-5	0.97
Cc1nn2c3c(cnc2c1-c1ccccc1)C(=O)CC(C)C3 (stereo not given)	·	28	·	109	-28	·
O=C1C=CC(=O)N1c1ccc(OC(F)F)cc1	7	-56	0.9	98	56*	1.5
CC1(C)CC(=O)C2=C(C1)NC(=O)CC2c1cc(F)ccc1F (stereo not given)	-6	22	1.1	96	-22	0.99
O=C(Nc1ccc(N2CCOCC2)c(Cl)c1)c1ccc([N+](=O)[O-])o1	11	-95	0.9	129*	95*	1.1
CCc1ccc(-c2cc(-c3n[nH]c(=S)n3CC)c3ccccc3n2)cc1	64*	27	0.4	122	-26	1.4
COc1ccc(C2=NN(C)C(=NCc3ccccc3)SC2)cc1	-6	-6	1.1	103	6	1.2
Cn1c(CNc2ccc(Cl)cc2)nc2ccccc21	44	175*	0.6	143*	-175	3.9*
COc1cccc(-c2nc(=S)c3c(o2)CCCC3)c1	47	170*	0.5	144*	-170	2.6
N/C(=N\OC(=O)c1ccc(Cl)c([N+](=O)[O-])c1)c1ccccn1	26	25	0.7	99	-25	1.8
CC(=O)c1cccc(NC(=O)c2ccoc2C)c1	-3	-16	1	97	16	1.3
CCOC(=O)c1cc(-c2ccc(OC)cc2)nc2c1c(C)nn2CCC(N)=S	-7	-15	1.1	104	15	0.64
COCCn1c(C)cc(C(=O)COC(=O)c2cc3c(s2)CCC3)c1C	-6	17	1.1	136*	-18	1
COc1cc(/C=N/Nc2ccc(C(=O)O)cc2)ccc1O	43	89	0.6	75	-89	3
Cc1c(C=O)c2ccccn2c1C(=O)c1cccs1	-1	-13	1	100	13	0.99
SMILES	FLuc inhib CS	APP 5'UTR act	FLuc act counter	STAT1 act	APP 5UTR inh	NF-kB neuron act
CCOc1ccc(N/C=C/C(=O)c2ccc(OC)cc2)c([N+](=O)[O-])c1	24	35	0.8	125	-35	1.4
NC(=O)C1CCN(c2ncnc3c(-c4ccccc4)nsc23)CC1	14	21	0.9	139*	-21	2.6
Cc1ccc(S(=O)(=O)N2CCCCC2)c(C)c1NS(C)(=O)=O	-6	-4	1.1	96	4	·
COc1ccc2occ(C(=O)c3cccs3)c2c1	33	55	0.7	128	-55	4.3*
CCOC(=O)CCCNC(=O)COC(=O)c1ccc(O)cc1	1	-12	1	102	12	1
CCC(=O)Nc1sc(C(=O)Nc2ccccc2F)c(C)c1C(=O)OC	-9	66	1.1	131*	-66	1.1
Cc1nc2ccccc2n1CC(=O)N1CC(=O)Nc2ccccc21	-4	6	1	95	-6	1.1
CCCN1CCN(S(=O)(=O)c2ccc3c(c2)OCCO3)CC1	-10	-1	1.1	91	1	1.1
CCOc1ccccc1C1C2=C(COC2=O)Nc2cc3c(cc21)OCO3 (stereo not given)	-8	-96	1.1	109	96*	3.3*
C=CCn1c(COc2ccccc2F)nnc1SCCN1C(=O)c2ccccc2C1=O	-4	21	1	101	-21	0.86
O=C(OCCN1C(=O)c2cccc3c(N4CCOCC4)ccc(c23)C1=O)c1ccc(Cl)cc1	-3	-51	1	99	50*	1.1
CC(C)C(C(=O)NC1=NCCS1)c1ccc(Cl)cc1 (stereo not given)	2	4	1	100	-4	1.1
Cc1c([N+](=O)[O-])cc(C(=O)Oc2cccc(C(=S)N3CCOCC3)c2)cc1[N+](=O)[O-]	-4	4	1	99	-4	1.1
COc1ccc(NC(=O)Nc2cccnc2)cc1	58*	4	0.4	111	-4	1.6
CC(=O)c1ccc2c3c(cccc13)C(=O)N(CCc1ccccc1)C2=O	-2	97	1	132*	-97	1.7
Cc1ccnc(NC(=O)COc2ccccc2[N+](=O)[O-])c1	81*	150*	0.2	108	-150	1.1
COc1ccccc1NC(=S)N1CCn2cccc2C1c1cccnc1 (stereo not given)	-5	-13	1.1	104	13	1.1
Cc1ccc(O)c(NC(=O)c2noc3c2CCc2ccccc2-3)c1	10	93	0.9	111	-93	1.1
Cc1sc(NC(=O)c2ccc(F)cc2)c(CN2CCCCCC2)c1C	-2	46	1	131*	-46	1.4
O=C(Cc1ccccc1)Nc1cccc(N2C(=O)C=CC2=O)c1	9	-67	0.9	95	67*	1.3
CN1C(=O)/C(=C2\SC(N3CCCCCC3)=NC2=O)c2ccccc21	79*	16	0.2	122	-16	0.92
CC(C)N=C1NN=C(c2cccs2)CS1	31	103	0.7	134*	-103	3.5*
